In ChEMBL document CHEMBL4689842, “EUbOPEN Chemogenomics Library wave 1” (2021):

Tested on: U2OS
Assay: Multiplex assay against U2OS
Assay type: toxicity, cell-based
Conditions: human
Method in brief: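 At seeding, live cells were stained with Hoechst33342, BioTracker Green Microtubule Cytoskeleton Dye, MitoTracker Red and Annexin V Alexa Fluor 680. After compound addition they were imaged on a CQ1 microscope at 37°C and 5% CO2, and CellPathfinder machine-learning gating sorted them into Hoechst high-intensity objects or normal cells, with normal cells further split into healthy, pyknosed or fragmented nuclei and pyknosed cells into mitotic or apoptotic. Tubulin, mitochondrial-mass and membrane-permeability phenotypes are given as per cents of cells with healthy nuclei.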

[1] = 12 h, 1 µM, compound concentration 1 uM, replicate 1
[2] = 12 h, 1 µM, compound concentration 1 uM, replicate 2
[3] = 12 h, 10 µM, compound concentration 10 uM, replicate 1
[4] = 12 h, 10 µM, compound concentration 10 uM, replicate 2
[5] = 24 h, 1 µM, compound concentration 1 uM, replicate 1
[6] = 24 h, 1 µM, compound concentration 1 uM, replicate 2
[7] = 24 h, 10 µM, compound concentration 10 uM, replicate 1
[8] = 24 h, 10 µM, compound concentration 10 uM, replicate 2
[9] = 48 h, 1 µM, compound concentration 1 uM, replicate 1
[10] = 48 h, 1 µM, compound concentration 1 uM, replicate 2
[11] = 48 h, 10 µM, compound concentration 10 uM, replicate 1
[12] = 48 h, 10 µM, compound concentration 10 uM, replicate 2

`CCN1CCN(Cc2ccc(Nc3ncc(F)c(-c4cc(F)c5nc(C)n(C(C)C)c5c4)n3)nc2)CC1.CS(=O)(=O)O` was tested, and the “Population Apoptotic (%)” value [1] was 46%, the “Population Fragmented Nuclei (%)” value [1] was 18% and the “Population Healthy Nuclei (%)” value [1] was 63%. For the same molecule, the “Population Hoechst High Intensity Objects (%)” value [1] was 8%, the “Population Membrane Permeable-Phenotype (%)” value [1] was 4% and the “Population Mitochondria Different-Phenotype (%)” value [1] was 92%. For the same molecule, the “Population Mitotic Cells (%)” value [1] was 53%, the “Population Normal (%)” value [1] was 91% and the “Population Pyknosed Nuclei (%)” value [1] was 17%. For the same molecule, the “Population Tubulin-Different-Phenotype (%)” value [1] was 91%, the “Total Cell Count” value [1] was 160 and the “Population Apoptotic (%)” value [2] was 40%. For the same molecule, the “Population Fragmented Nuclei (%)” value [2] was 17%, the “Population Healthy Nuclei (%)” value [2] was 67% and the “Population Hoechst High Intensity Objects (%)” value [2] was 6%. For the same molecule, the “Population Membrane Permeable-Phenotype (%)” value [2] was 8%, the “Population Mitochondria Different-Phenotype (%)” value [2] was 91% and the “Population Mitotic Cells (%)” value [2] was 60%. The “Population Normal (%)” value [2] was 93%, the “Population Pyknosed Nuclei (%)” value [2] was 14% and the “Population Tubulin-Different-Phenotype (%)” value [2] was 97%. The “Total Cell Count” value [2] was 73, the “Population Apoptotic (%)” value [3] was 82% and the “Population Fragmented Nuclei (%)” value [3] was 35%. The “Population Healthy Nuclei (%)” value [3] was 29%, the “Population Hoechst High Intensity Objects (%)” value [3] was 5% and the “Population Membrane Permeable-Phenotype (%)” value [3] was 66%. For the same molecule, the “Population Mitochondria Different-Phenotype (%)” value [3] was 100%, the “Population Mitotic Cells (%)” value [3] was 18% and the “Population Normal (%)” value [3] was 94%. The “Population Pyknosed Nuclei (%)” value [3] was 35%, the “Total Cell Count” value [3] was 151 and the “Population Apoptotic (%)” value [4] was 83%. The “Population Fragmented Nuclei (%)” value [4] was 32%, the “Population Healthy Nuclei (%)” value [4] was 22% and the “Population Hoechst High Intensity Objects (%)” value [4] was 9%. For the same molecule, the “Population Membrane Permeable-Phenotype (%)” value [4] was 88%, the “Population Mitochondria Different-Phenotype (%)” value [4] was 94% and the “Population Mitotic Cells (%)” value [4] was 16%. For the same molecule, the “Population Normal (%)” value [4] was 90%, the “Population Pyknosed Nuclei (%)” value [4] was 45% and the “Population Tubulin-Different-Phenotype (%)” value [4] was 100%. For the same molecule, the “Total Cell Count” value [4] was 88, the “Population Apoptotic (%)” value [5] was 53% and the “Population Fragmented Nuclei (%)” value [5] was 19%. The “Population Healthy Nuclei (%)” value [5] was 59%, the “Population Hoechst High Intensity Objects (%)” value [5] was 8% and the “Population Membrane Permeable-Phenotype (%)” value [5] was 10%. The “Population Mitochondria Different-Phenotype (%)” value [5] was 91%, the “Population Mitotic Cells (%)” value [5] was 46% and the “Population Normal (%)” value [5] was 91%. For the same molecule, the “Population Pyknosed Nuclei (%)” value [5] was 20%, the “Population Tubulin-Different-Phenotype (%)” value [5] was 89% and the “Total Cell Count” value [5] was 171. For the same molecule, the “Population Apoptotic (%)” value [6] was 58%, the “Population Fragmented Nuclei (%)” value [6] was 20% and the “Population Healthy Nuclei (%)” value [6] was 61%. The “Population Hoechst High Intensity Objects (%)” value [6] was 10%, the “Population Membrane Permeable-Phenotype (%)” value [6] was 21% and the “Population Mitochondria Different-Phenotype (%)” value [6] was 85%. For the same molecule, the “Population Mitotic Cells (%)” value [6] was 41%, the “Population Normal (%)” value [6] was 89% and the “Population Pyknosed Nuclei (%)” value [6] was 17%. The “Population Tubulin-Different-Phenotype (%)” value [6] was 87%, the “Total Cell Count” value [6] was 75 and the “Population Apoptotic (%)” value [7] was 96%. For the same molecule, the “Population Fragmented Nuclei (%)” value [7] was 41%, the “Population Healthy Nuclei (%)” value [7] was 8% and the “Population Hoechst High Intensity Objects (%)” value [7] was 8%. For the same molecule, the “Population Membrane Permeable-Phenotype (%)” value [7] was 72%, the “Population Mitochondria Different-Phenotype (%)” value [7] was 90% and the “Population Mitotic Cells (%)” value [7] was 3%. For the same molecule, the “Population Normal (%)” value [7] was 91%, the “Population Pyknosed Nuclei (%)” value [7] was 49% and the “Population Tubulin-Different-Phenotype (%)” value [7] was 90%. The “Total Cell Count” value [7] was 135, the “Population Apoptotic (%)” value [8] was 97% and the “Population Fragmented Nuclei (%)” value [8] was 27%. For the same molecule, the “Population Healthy Nuclei (%)” value [8] was 13%, the “Population Hoechst High Intensity Objects (%)” value [8] was 20% and the “Population Membrane Permeable-Phenotype (%)” value [8] was 100%. The “Population Mitochondria Different-Phenotype (%)” value [8] was 87%, the “Population Mitotic Cells (%)” value [8] was 2% and the “Population Normal (%)” value [8] was 79%. For the same molecule, the “Population Pyknosed Nuclei (%)” value [8] was 59%, the “Population Tubulin-Different-Phenotype (%)” value [8] was 100% and the “Total Cell Count” value [8] was 74. The “Population Apoptotic (%)” value [9] was 55%, the “Population Fragmented Nuclei (%)” value [9] was 26% and the “Population Membrane Permeable-Phenotype (%)” value [9] was 18%. For the same molecule, the “Population Mitochondria Different-Phenotype (%)” value [9] was 82%, the “Population Mitotic Cells (%)” value [9] was 44% and the “Population Pyknosed Nuclei (%)” value [9] was 21%. The “Population Tubulin-Different-Phenotype (%)” value [9] was 79%, the “Total Cell Count” value [9] was 215 and the “Population Apoptotic (%)” value [10] was 64%. For the same molecule, the “Population Fragmented Nuclei (%)” value [10] was 25%, the “Population Healthy Nuclei (%)” value [10] was 51% and the “Population Hoechst High Intensity Objects (%)” value [10] was 8%. For the same molecule, the “Population Membrane Permeable-Phenotype (%)” value [10] was 31%, the “Population Mitochondria Different-Phenotype (%)” value [10] was 71% and the “Population Mitotic Cells (%)” value [10] was 35%. The “Population Normal (%)” value [10] was 91%, the “Population Pyknosed Nuclei (%)” value [10] was 22% and the “Population Tubulin-Different-Phenotype (%)” value [10] was 84%. The “Total Cell Count” value [10] was 81, the “Population Apoptotic (%)” value [11] was 98% and the “Population Fragmented Nuclei (%)” value [11] was 43%. For the same molecule, the “Population Healthy Nuclei (%)” value [11] was 2%, the “Population Hoechst High Intensity Objects (%)” value [11] was 15% and the “Population Membrane Permeable-Phenotype (%)” value [11] was 100%. The “Population Mitochondria Different-Phenotype (%)” value [11] was 100%, the “Population Mitotic Cells (%)” value [11] was 1% and the “Population Normal (%)” value [11] was 84%. The “Population Pyknosed Nuclei (%)” value [11] was 53%, the “Population Tubulin-Different-Phenotype (%)” value [11] was 100% and the “Total Cell Count” value [11] was 137. For the same molecule, the “Population Apoptotic (%)” value [12] was 100%, the “Population Fragmented Nuclei (%)” value [12] was 17% and the “Population Healthy Nuclei (%)” value [12] was 45%. For the same molecule, the “Population Hoechst High Intensity Objects (%)” value [12] was 34%, the “Population Mitochondria Different-Phenotype (%)” value [12] was 95% and the “Population Mitotic Cells (%)” value [12] was 0%. For the same molecule, the “Population Normal (%)” value [12] was 65%, the “Population Pyknosed Nuclei (%)” value [12] was 36% and the “Population Tubulin-Different-Phenotype (%)” value [12] was 95%. The “Total Cell Count” value [12] was 70.
